Results as given in ChEMBL document CHEMBL1140086, “Targeting the ribose and phosphate binding site of p38 mitogen-activated protein (MAP) kinase: synthesis and biological testing of 2-alkylsulfanyl-, 4(5)-aryl-, 5(4)-heteroaryl-substituted imidazoles” (J Med Chem, 2008).

Tests used:
[1] = biological target: Mitogen-activated protein kinase 14 (Homo sapiens, UniProt Q16539); test: Inhibition of p38alpha
Blood = test: Inhibition of LPS-stimulated TNFalpha release in human whole blood by ELISA; assay type: functional, tissue-based
How it was run: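 Fresh human whole blood diluted with FBS; compound dilutions added, 15 min preincubation (5% CO2), then LPS stimulation; basal wells received DPBS-gentamicin. […] Tests in duplicate except where otherwise stated.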

Sequence of Mitogen-activated protein kinase 14 (Q16539 whole entry): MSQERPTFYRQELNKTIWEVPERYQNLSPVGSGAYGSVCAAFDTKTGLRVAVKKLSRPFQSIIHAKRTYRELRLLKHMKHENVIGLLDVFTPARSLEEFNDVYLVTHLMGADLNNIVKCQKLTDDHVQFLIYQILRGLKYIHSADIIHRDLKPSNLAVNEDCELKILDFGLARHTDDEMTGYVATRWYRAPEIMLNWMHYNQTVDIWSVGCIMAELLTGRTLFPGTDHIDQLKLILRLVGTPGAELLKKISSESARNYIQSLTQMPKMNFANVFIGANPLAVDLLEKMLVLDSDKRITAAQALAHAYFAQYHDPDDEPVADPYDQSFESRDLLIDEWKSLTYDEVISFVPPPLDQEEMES

| SMILES | IC50 [1] [nM] | IC50 (Blood) [nM] |
| --- | --- | --- |
| CCC(C)Nc1cc(-c2[nH]c(SCC(O)CO)nc2-c2ccc(F)cc2)ccn1 (stereo not given) | 5 | 156 |
| Cn1c(SCC(O)CO)nc(-c2ccc(F)cc2)c1-c1ccncc1 (stereo not given) | 1220 |  |
| COC(=O)CSc1nc(-c2ccc(F)cc2)c(-c2ccnc(NC(C)C)c2)[nH]1 | 4 | 12800 |
| OCCCSc1nc(-c2ccc(F)cc2)c(-c2ccncc2)[nH]1 | 215 | 6690 |
| OCCSc1nc(-c2ccc(F)cc2)c(-c2ccnc(N[C@H]3CC[C@H](O)CC3)c2)[nH]1 |  | 157 |
| CNc1cc(-c2[nH]c(SCC(O)CO)nc2-c2ccc(F)cc2)ccn1 (stereo not given) | 102 | 5720 |
| CCOP(=O)(CSc1nc(-c2ccc(F)cc2)c(-c2ccnc(NC(C)c3ccccc3)c2)[nH]1)OCC (stereo not given) |  | 19400 |
| OCCSc1nc(-c2ccc(F)cc2)c(-c2ccncc2)[nH]1 | 184 | 4210 |
| CSc1nc(-c2ccc(F)cc2)c(-c2ccnc(NC3CCOCC3)c2)[nH]1 |  | 201 |
| CC(C)Nc1cc(-c2[nH]c(SC[C@H](O)CO)nc2-c2ccc(F)cc2)ccn1 | 6 | 180 |
| CC(Nc1cc(-c2[nH]c(SCC(O)CO)nc2-c2ccc(F)cc2)ccn1)c1ccccc1 (stereo not given) | 41 | 936 |
| CC(C)C(C)Nc1cc(-c2[nH]c(SCCCO)nc2-c2ccc(F)cc2)ccn1 (stereo not given) | 12 | 145 |
| CC(C)Nc1cc(-c2[nH]c(SC[C@@H](O)CO)nc2-c2ccc(F)cc2)ccn1 | 3 | 123 |
| CCOC(=O)C(Sc1nc(-c2ccc(F)cc2)c(-c2ccncc2)[nH]1)C(=O)OCC | 2240 | 25400 |
| COC(=O)CSc1nc(-c2ccc(F)cc2)c(-c2ccnc(NC(C)c3ccccc3)c2)[nH]1 (stereo not given) | 36 | 45500 |
| CC(C)C(C)Nc1cc(-c2[nH]c(SCC(O)CO)nc2-c2ccc(F)cc2)ccn1 (stereo not given) | 15 | 183 |

| SMILES | IC50 [1] [nM] | IC50 (Blood) [nM] |
| --- | --- | --- |
| CC(C)CNc1cc(-c2[nH]c(SCC(O)CO)nc2-c2ccc(F)cc2)ccn1 (stereo not given) |  | 168 |
| CC(C)C(C)Nc1cc(-c2[nH]c(SCCO)nc2-c2ccc(F)cc2)ccn1 (stereo not given) | 11 | 37 |
| CCNc1cc(-c2[nH]c(SCC(O)CO)nc2-c2ccc(F)cc2)ccn1 (stereo not given) | 27 | 777 |
| CC(C)Nc1cc(-c2[nH]c(SCCO)nc2-c2ccc(F)cc2)ccn1 |  | 129 |
| COC(=O)CCCSc1nc(-c2ccc(F)cc2)c(-c2ccncc2)[nH]1 | 487 | 31900 |
| OCC(O)CSc1nc(-c2ccc(F)cc2)c(-c2ccnc(NCc3ccccc3)c2)[nH]1 (stereo not given) |  | 2670 |
| CC(C)C(C)Nc1cc(-c2[nH]c(SC[C@H](O)CO)nc2-c2ccc(F)cc2)ccn1 (stereo not given in full) | 18 | 167 |
| OCC(O)CSc1nc(-c2ccc(F)cc2)c(-c2ccncc2)[nH]1 (stereo not given) | 392 | 3380 |
| CC(Nc1cc(-c2[nH]c(SCC(=O)O)nc2-c2ccc(F)cc2)ccn1)c1ccccc1 (stereo not given) | 37 | 65700 |
| OCC(O)CSc1nc(-c2ccc(F)cc2)c(-c2ccnc(NC3CCOCC3)c2)[nH]1 (stereo not given) | 3 | 131 |
| OCCSc1nc(-c2ccc(F)cc2)c(-c2ccnc(NC3CCOCC3)c2)[nH]1 | 2 | 80 |
| COC(=O)CSc1nc(-c2ccc(F)cc2)c(-c2ccnc(NC(C)C(C)C)c2)[nH]1 (stereo not given) | 19 | 8940 |
| COC(=O)CSc1nc(-c2ccc(F)cc2)c(-c2ccncc2)[nH]1 | 158 | 31900 |
| CC(C)C(C)Nc1cc(-c2[nH]c(SC[C@@H](O)CO)nc2-c2ccc(F)cc2)ccn1 (stereo not given in full) | 10 | 139 |
| CC(C)Nc1cc(-c2[nH]c(SCC(O)CO)nc2-c2ccc(F)cc2)ccn1 (stereo not given) | 3 | 126 |
